Each structure is given as a SMILES string. Activity calls are given as the source filed them. No cut-off for these calls is given here.

Type in all cases: cell-based
Assay [1] has as its target T1, Retinoic acid receptor gamma (Homo sapiens) (UniProt P13631).
T1 sequence (whole entry): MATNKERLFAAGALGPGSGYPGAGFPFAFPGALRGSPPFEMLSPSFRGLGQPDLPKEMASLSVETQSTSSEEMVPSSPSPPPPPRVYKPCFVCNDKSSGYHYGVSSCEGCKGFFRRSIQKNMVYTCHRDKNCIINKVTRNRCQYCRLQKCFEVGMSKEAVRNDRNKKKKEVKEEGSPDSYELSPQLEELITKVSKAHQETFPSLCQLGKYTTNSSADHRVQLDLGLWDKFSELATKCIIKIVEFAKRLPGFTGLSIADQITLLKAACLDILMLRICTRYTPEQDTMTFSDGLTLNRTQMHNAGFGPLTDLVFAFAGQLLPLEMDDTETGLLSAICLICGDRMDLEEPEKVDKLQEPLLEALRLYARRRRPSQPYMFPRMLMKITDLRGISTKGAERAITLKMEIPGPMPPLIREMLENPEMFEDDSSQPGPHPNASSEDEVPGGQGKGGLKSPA
Nature of the assay: Agonist activity at Gal4-LBD fused RARgamma (unknown origin) expressed in HEK293T cells after at 20 uM 14 to 16 hrs by dual-Glo luciferase assay. The gist of the method: (§1)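 Gal4-hybrid reporter gene selectivity panel of related nuclear receptors (PPARα/β/γ, RARα/β/γ) in HEK293T cells. Activity is read as mean fold activation versus 0.1% DMSO vehicle, n ≥ 2.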

Assay [2] deals with T2, Peroxisome proliferator-activated receptor gamma (Homo sapiens) (UniProt P37231).
T2 sequence (whole entry): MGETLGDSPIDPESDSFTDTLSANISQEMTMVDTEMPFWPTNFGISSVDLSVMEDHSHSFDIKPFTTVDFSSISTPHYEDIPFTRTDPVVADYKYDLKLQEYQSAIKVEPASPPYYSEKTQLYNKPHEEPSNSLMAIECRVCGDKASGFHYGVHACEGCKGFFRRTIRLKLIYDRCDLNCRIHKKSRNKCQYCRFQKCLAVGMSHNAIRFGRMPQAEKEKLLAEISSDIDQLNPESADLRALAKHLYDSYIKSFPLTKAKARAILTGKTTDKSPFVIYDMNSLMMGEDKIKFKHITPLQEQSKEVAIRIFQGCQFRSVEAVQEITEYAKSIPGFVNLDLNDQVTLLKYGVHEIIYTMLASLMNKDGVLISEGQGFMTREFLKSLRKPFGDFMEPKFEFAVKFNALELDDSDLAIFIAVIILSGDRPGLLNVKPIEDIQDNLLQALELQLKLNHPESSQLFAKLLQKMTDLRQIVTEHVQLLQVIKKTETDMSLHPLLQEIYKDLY
The assay can be described thus: Agonist activity at Gal4-LBD fused PPARgamma (unknown origin) expressed in HEK293T cells at 20 uM after 14 to 16 hrs by dual-Glo luciferase assay. The gist of the method: as §1

The species named for assay [3] is Homo sapiens. Nature of the assay: Agonist activity at full-length human PPARgamma/RXR expressed in HEK293T cells at 20 uM after 14 to 16 hrs in presence of 1 uM rosiglitazone by dual-glo luciferase reporter gene assay relative to rosiglitazone. The gist of the method:
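RXR:PPARγ heterodimer reporter assay run with reference PPARγ agonist rosiglitazone (1 μM) co-applied. Read-out is mean relative synergistic activation, from three independent experiments each run in duplicate.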

Assay [4] deals with T3, Retinoic acid receptor beta (Homo sapiens) (UniProt P10826).
T3 sequence (whole entry): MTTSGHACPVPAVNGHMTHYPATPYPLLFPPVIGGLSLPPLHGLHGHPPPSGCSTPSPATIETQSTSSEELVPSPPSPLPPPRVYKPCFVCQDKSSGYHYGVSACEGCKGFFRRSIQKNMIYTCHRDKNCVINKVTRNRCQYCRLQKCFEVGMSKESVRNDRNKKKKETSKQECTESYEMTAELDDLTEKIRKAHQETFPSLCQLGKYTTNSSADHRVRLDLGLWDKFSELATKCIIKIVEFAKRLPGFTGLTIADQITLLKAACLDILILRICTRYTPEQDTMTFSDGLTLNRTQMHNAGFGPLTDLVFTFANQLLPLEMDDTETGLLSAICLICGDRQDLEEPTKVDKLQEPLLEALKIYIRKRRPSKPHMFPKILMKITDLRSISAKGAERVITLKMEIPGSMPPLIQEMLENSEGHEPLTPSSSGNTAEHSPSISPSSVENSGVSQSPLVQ
Nature of the assay: Agonist activity at Gal4-LBD fused RARbeta (unknown origin) expressed in HEK293T cells at 20 uM after 14 to 16 hrs by dual-Glo luciferase assay. The gist of the method:
as §1

In assay [5] the target is T4, Retinoic acid receptor RXR-alpha (Homo sapiens) (UniProt P19793).
T4 sequence (whole entry): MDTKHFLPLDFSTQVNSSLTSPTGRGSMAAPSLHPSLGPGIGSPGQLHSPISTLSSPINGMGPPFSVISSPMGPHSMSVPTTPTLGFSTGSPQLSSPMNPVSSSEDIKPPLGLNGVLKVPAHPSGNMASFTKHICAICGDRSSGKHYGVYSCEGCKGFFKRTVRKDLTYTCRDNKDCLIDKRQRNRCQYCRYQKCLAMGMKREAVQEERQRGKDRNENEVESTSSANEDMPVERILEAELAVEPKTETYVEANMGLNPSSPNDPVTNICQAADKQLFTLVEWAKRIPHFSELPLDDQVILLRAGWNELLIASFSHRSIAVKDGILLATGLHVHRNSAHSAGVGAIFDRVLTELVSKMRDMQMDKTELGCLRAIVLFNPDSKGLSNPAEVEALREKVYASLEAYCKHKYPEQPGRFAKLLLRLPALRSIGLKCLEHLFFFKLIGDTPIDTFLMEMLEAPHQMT
The assay can be described thus: Agonist activity at Gal4-LBD fused RXRalpha (unknown origin) expressed in HEK293T cells at 10 uM after 14 to 16 hrs by dual-Glo luciferase assay.

Assay [6] deals with T4, Retinoic acid receptor RXR-alpha (Homo sapiens). The assay can be described thus: Agonist activity at Gal4-LBD fused RXRalpha (unknown origin) expressed in HEK293T cells at 0.1 to 3 uM after 14 to 16 hrs in presence of RXR antagonist HX531 by dual-Glo luciferase reporter gene assay. For orientation: A reporter such as luciferase makes a cellular process visible.
Assay [7] is filed under the species Homo sapiens. Nature of the assay: Agonist activity at full-length human PPARgamma/RXR expressed in HEK293T cells at 10 uM after 14 to 16 hrs by dual-glo luciferase reporter gene assay relative to untreated control. The gist of the method:
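RXR:PPARγ heterodimer reporter assay in HEK293T cells with test compound alone. Mean relative activation is taken versus 0.1% DMSO, from three independent experiments each run in duplicate.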

For `Cc1cc(-c2ccc(C(=O)O)cc2)cc(C(C)(C)C)c1`, the outcome in assay [1], in assay [2] and in assay [4] was Active. For the same compound, in the assay listed under Homo sapiens [3], the Activity was 46%.

Regarding `Cc1cc(-c2cc(C(C)(C)C)cc(C(C)(C)C)c2)ccc1C(=O)O`, the outcome in assay [5] was inactive.

As for `Cc1cc(-c2cc(C(F)(F)F)cc(C(F)(F)F)c2)ccc1CC(=O)O`, the outcome in assay [6] was inactive. Besides, the Activity in the assay listed under Homo sapiens [7] is 139%.

The values are drawn from ChEMBL document CHEMBL4304816, “A Novel Biphenyl-based Chemotype of Retinoid X Receptor Ligands Enables Subtype and Heterodimer Preferences” (ACS Med Chem Lett, 2019).
